This passage reports Ratio, partition ratio kcat/ki and Activity results from ChEMBL document CHEMBL1145444, “Mechanism-based thrombin inhibitors: design, synthesis, and molecular docking of a new selective 2-oxo-2H-1-benzopyran derivative” (J Med Chem, 2007).

The structures appear in SMILES notation.

Assay [1] is filed under the species Homo sapiens. The experiment in a line: Selectivity for thrombin over alpha chymotrypsin. In a few lines:
(§1)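 Inactivation rate constant (k_i) and K_I were determined by one of two methods depending on the protease. In the progress-curve method, inhibitor competes with a chromogenic substrate. In the preincubation method, enzyme and inhibitor are incubated first and remaining activity is sampled at regular time intervals. k_i/K_I serves as the potency index, and selectivity is taken as the ratio of k_i/K_I between proteases.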

The target of assay [2] is Prothrombin (Homo sapiens) (UniProt P00734). Briefly: Ratio of kcat for thrombin to Ki for thrombin. Put shortly:
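Partition ratio is the ratio of product released per inactivation event, calculated as k_cat/k_i, on thrombin.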

The target is the same in assay [3]. Briefly: Inhibition of thrombin assessed as residual activity at 100 uM after 10 min. In a few lines: (§2)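 Isolated, purified thrombin was incubated with inhibitor for 10 min, then its proteolytic activity was measured. Screening used 100 µM inhibitor, with lower concentrations for potent compounds. Values are reported as percentage of residual enzyme activity.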

Assay [4] shares this target. The experiment in a line: Inhibition of thrombin assessed as residual activity at 2 uM after 10 min. In a few lines:
as §2

Assay [5] shares this target. Briefly: Inhibition of thrombin assessed as residual activity at 10 uM after 10 min. Put shortly:
as §2

Assay [6] is filed under the species Homo sapiens. Briefly: Ratio of Ki for alpha chymotrypsin to K(inactivation) for alpha chymotrypsin. Put shortly:
as §1

Assay [7] concerns the target Prothrombin (Homo sapiens) (UniProt P00734). The experiment in a line: Ratio of Ki for thrombin to K(inactivation) for thrombin. Put shortly: as §1

With `O=C(Oc1cccc(Cl)c1)c1cc2cc(CCl)ccc2oc1=O`, the Ratio in the assay filed under Homo sapiens [1] stood at 0.01. Further, the partition ratio kcat/ki in assay [2] was 2.8.

As to `CCOC(=O)COc1ccc(Cl)cc1COC(=O)c1cc2cc(CCl)ccc2oc1=O`, the Activity in assay [3] was 95%.

Regarding `O=C(Nc1cc(Cl)ccc1O)c1cc2cc(CCl)ccc2oc1=O`, the Activity in assay [3] came out at 110%.

For the compound `CCNC(=O)COc1ccc(Cl)cc1OC(=O)c1cc2cc(CCl)ccc2oc1=O`, the Activity was found to be 11% in assay [4] and 3% in assay [5]. Also, the results for the Ratio (in the assay listed under Homo sapiens [1]; in the assay listed under Homo sapiens [6]; in assay [7]) were 5, 755 M⁻¹ s⁻¹ and 3460 M⁻¹ s⁻¹, respectively. Moreover, the partition ratio kcat/ki in assay [2] was found to be 13.5.

For `O=C(Oc1cccc(Cl)c1)c1cc2cc(Oc3ccccc3)ccc2oc1=O`, the Activity in assay [3] was found to be 90%.

As for `O=C(Oc1cc(Cl)ccc1Cl)c1cc2cc(CCl)ccc2oc1=O`, the Ratio in the assay filed under Homo sapiens [1] turned out to be 0.13. The partition ratio kcat/ki in assay [2] stood at 1.8.

With `O=C(OCc1cc(Cl)ccc1O)c1cc2cc(CCl)ccc2oc1=O`, in assay [3], the Activity turned out to be 101%.

For `O=C(Oc1cc(Cl)ccc1Cl)c1cc2cc(Oc3ccccc3)ccc2oc1=O`, in assay [3], the Activity came to 94%.

Take `O=C(OCc1cc(Cl)ccc1Cl)c1cc2cc(CCl)ccc2oc1=O`: in assay [3], the Activity came to 103%.

With `Nc1ccc(Cl)cc1OC(=O)c1cc2cc(CCl)ccc2oc1=O`, the Activity in assay [3] came out at 60%.

Regarding `O=C(Nc1cc(Cl)ccc1Cl)c1cc2cc(CCl)ccc2oc1=O`, in assay [3], the Activity was found to be 91%.
